Experimental data published in paper PMC8513424 (Laryngoscope Investigative Otolaryngology, 2021).
Where two headings read alike, the source gives them in different places.

What was measured:
[1] = Pilot 2 intra‐tumoral AR‐42 concentration by LC‐MS/MS; format: in vivo, human
How it was run: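 The oral test compound was given at 40 mg three times weekly for 3 weeks before resection. Each VS was divided into peripheral capsule and center, and samples were frozen quickly. Drug was measured by LC-MS/MS against a standard curve of known concentrations, as the mean of three runs. Tumor:plasma ratio = capsule or center concentration ÷ pre-anesthesia plasma concentration.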

[2] = day one, cited from earlier work
primary meningioma cells = conditions: read-out: IC50, primary meningioma cells; cited from earlier work
[3] = Stability in whole blood kept on ice; format: in vitro ADME
[4] = test system: AKT phosphorylation in primary human VS cells; assay: AKT phosphorylation in primary VS cells; format: cell-based; conditions: Figure S2
[5] = test system: patients with advanced solid tumors; conditions: cited from earlier work
[6] = test system: patients with NF2 or sporadic meningioma; assay: Pilot 1 safety and tolerability; format: in vivo, human
How it was run: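 Pilot 1 was a subset of a phase I, 3 + 3 dose-escalation study of the oral test compound in solid tumors. Dosing started at 30 mg three times weekly for 3 weeks, then 1 week off, per 28-day cycle. Adults (≥18 y, ECOG 0-1) had NF2-associated or sporadic VS/meningioma with ≥15% volumetric growth on pre-enrollment MRI. Toxicities were graded by CTCAE v4.0.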

[7] = test system: patients with multiple myeloma, and T‐ and B‐cell lymphomas; conditions: three times weekly for 3 weeks of a 28‐day cycle; cited from earlier work
[8] = test system: hearing of patients with NF2; assay: Pilot 1 audiograms; format: in vivo, human
VS and meningioma cells = conditions: cited from earlier work
[9] = test system: p‐AKT, p‐S6 and p‐ERK in VS and meningioma; assay: Pilot 2 fluorescent Western blotting of resected tumors; format: in vivo, human
How it was run: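 Patients took 40 mg of the test compound orally three times weekly for 3 weeks before resection. VS were split into peripheral capsule and center. Tumor lysates were run on fluorescent Western blots for p-AKT, total AKT, p-S6, total S6, p-ERK and total ERK. Phospho/total ratios were expressed as percent of an untreated banked VS or meningioma set as 100%.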

Ben‐Men‐1 xenograft = conditions: cited from earlier work
[10] = Pilot 2 plasma AR‐42 concentration by LC‐MS/MS; format: in vivo, human; conditions: 40 mg; for Concentration in plasma, Before surgery: mean of three trials
How it was run: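 Dosing was 40 mg orally three times weekly for 3 weeks before surgery. Venous blood was drawn at induction of anesthesia and again at tumor removal (about 3-4 h after surgery start). Plasma was separated by cold centrifugation and kept frozen. Drug was quantified by LC-MS/MS against a standard curve, as the mean of three runs. Pre-operative and removal-time levels were compared by paired t-test (P ≤ .05).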

schwannoma xenografts = conditions: cited from earlier work
human VS cells = conditions: cited from earlier work
[11] = Patient # 2.7 (meningioma), 40 mg

## CC(C)[C@H](C(=O)Nc1ccc(C(=O)NO)cc1)c1ccccc1 [AR‐42]
[1]; 40 mg
  Concentration in meningioma capsule: 5300 nM
  Concentration in meningioma tumor center: 1800 nM
  Concentrations of AR‐42 in VS: 230 to 620 nM
[1]; Patient # 2.1 (VS), 40 mg
  Concentration in tumors, Capsule: 624.2 nM
  Concentration in tumors, Center: 577.0 nM
[1]; Patient # 2.2 (VS), 40 mg
  Concentration in tumors, Capsule: 429.4 nM
  Concentration in tumors, Center: 586.6 nM
[1]; Patient # 2.4 (VS), 40 mg
  Concentration in tumors, Capsule: 230.6 nM
  Concentration in tumors, Center: 289.0 nM
[1]; Patient # 2.6 (VS), 40 mg
  Concentration in tumors, Capsule: 16.2 nM
  Concentration in tumors, Center: 7.1 nM
[1]; [11]
  Concentration in tumors, Capsule: 5296.6 nM
  Concentration in tumors, Center: 1766.2 nM
[1]; WHO grade I meningioma
  Meningioma (subject 2.7) AR‐42 level higher than the VS: 10 fold
[1]; all tumors, Pilot 2, 40 mg
  AR‐42 concentrations in tumors compared with plasma: higher
[2]; 60 mg dose
  Mean maximal plasma concentration: 1.48 (±0.38) μM
[2]; Patient 1.7, 80 mg dose
  Maximum plasma concentration: 3.25 µM
Primary meningioma cells
  IC50: 1.5 µM
[3]
  Time stable in blood kept on ice: more than 4 hours
[4]
  AKT phosphorylation in primary human VS cells: reduced AKT phosphorylation
[5]; 30, 60 or 80 mg orally
  Dose‐limiting toxicities (DLTs): grade 3 thrombocytopenia and grade 4 psychosis
[5]; NF2 and non‐NF2 meningioma subset, RECIST, 95% CI: 1.9—not reached
  Median progression‐free survival: 9.1 months
[5]
  Most common treatment‐related adverse events: cytopenias, fatigue, and nausea
[5]; daily, three times weekly for 3 weeks of a 28‐day cycle
  Recommended phase II dose: 60 mg
[6]; Patient 1.7, 80 mg, after 10 days of treatment, or 5 doses
  Dose‐limiting toxicity: grade 4 psychiatric disorder
[6]; Pilot 1, 60 mg
  Tolerability: generally well tolerated
[6]; Pilot 1, 60‐80 mg
  Arrhythmias or QT prolongations: no reported arrhythmias or QT prolongations of any grade
[7]
  Maximum tolerated dose (MTD): 40 mg
[8]; Patient 1.6, from 17 db at initiation
  Pure tone average (PTA) after treatment: 55 db
[8]; patients 1.1, 1.4 and 1.7
  Measurable hearing in the contralateral ear on AR‐42: remained stable
VS and meningioma cells
  Apoptosis: triggered apoptosis
  Cell cycle effect: induced cell‐cycle arrest at G2/M
  p‐AKT levels: decreased p‐AKT levels
[9]; Patient 2.7, vs untreated meningioma
  p‐S6 in meningioma: reduction in p‐S6
[9]; Patient 2.7, vs untreated meningioma tumors
  p‐AKT in meningioma: not reduced
[9]; vs untreated VS, 40 mg
  Levels of p‐ERKs and p‐S6 in AR‐42‐treated VS: substantially reduced in three of four
  p‐AKT levels in AR‐42‐treated VS tumors: decreased p‐AKT levels in three of four
Ben‐Men‐1 xenograft
  Meningioma tumor volumes: markedly diminished meningioma tumor volumes
Ben‐Men‐1 xenograft; followed 6 months post‐treatment
  Tumor return after treatment: tumors did not return
[10]; Patient # 2.1 (VS)
  Concentration in plasma, At tumor removal: 303.7 nM
  Concentration in plasma, Before surgery: 362.3 nM
[10]; Patient # 2.2 (VS)
  Concentration in plasma, At tumor removal: 121.1 nM
  Concentration in plasma, Before surgery: 224.2 nM
[10]; Patient # 2.4 (VS)
  Concentration in plasma, At tumor removal: 36.8 nM
  Concentration in plasma, Before surgery: 61.8 nM
[10]; Patient # 2.6 (VS)
  Concentration in plasma, At tumor removal: 3.4 nM
  Concentration in plasma, Before surgery: 3.5 nM
[10]; Patient # 2.7 (meningioma)
  Concentration in plasma, At tumor removal: 72.9 nM
  Concentration in plasma, Before surgery: 99.1 nM
[10]; first three patients with VS, before and at tumor removal
  Plasma concentration of AR‐42: 62 to 360 nM
[10]; patient with meningioma
  Plasma level after anesthesia: 73 nM
  Plasma level before anesthesia: 99 nM
Schwannoma xenografts
  AKT activation in schwannoma xenografts: decreased AKT activation
  Apoptosis in schwannoma xenografts: induced apoptosis
  Growth of schwannoma xenografts: inhibited the growth of schwannoma xenografts
Human VS cells; read-out: IC50, growth inhibition of human VS cells
  IC50: 0.5 µM
Human VS cells; read-out: IC50 for schwannomas, previous in vitro studies
  IC50: ~0.5 µM
